Reference: ChEMBL document CHEMBL4513216, “Probing the Open Global Health Chemical Diversity Library for Multistage-Active Starting Points for Next-Generation Antimalarials” (ACS Infect Dis, 2020)

experiment: Toxicity liver stage against HepG2, at 10uM; format: cell-based; parameters: test concentration 10 uM, cell line HepG2-A16-CD81EGFP; conditions: human, HepG2-A16-CD81EGFP cells; read-out: INHIBITION
How it was run: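 Uninfected HepG2-A16-CD81EGFP cells, 3 × 10^3 per well, 1536-well, plated on prespotted compound at 10 μM final, parasite-free screening media added to match infected plates; puromycin 10 μM positive, DMSO 0.5% negative; run in parallel with 48 h PbLuc assay at 37 °C, 5% CO2; viability by CellTiter-Glo luminescence, normalized to controls.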

| Compound | cytotoxicity at 10 µM [%] |
| --- | --- |
| Cc1ccn(-c2ccc(C(=O)N3CCCC(n4ccnc4)C3)cc2)n1 (stereo unspecified) | -8.31 |
| Cc1cc(Cl)ccc1-n1ncc(C(=O)N(C)CCc2ccccn2)c1N | -7.3 |
| CC(=O)Nc1nc(C(=O)N2CCCC2Cn2cc(C)cn2)cs1 (stereo unspecified) | 7.07 |
| CCn1cnnc1CNC(=O)c1cc(Cl)ccc1O | 2.17 |
| Cc1ccccc1CSc1nc(N)cc(N2CCCC(O)C2)n1 (stereo unspecified) | -6.52 |
| CSc1ncccc1C(=O)N(CCO)Cc1ccccc1 | 2.22 |
| Cc1ccc2nccc(C(=O)N3CCOC(CCN(C)C)C3)c2c1 (stereo unspecified) | 10.8 |
| CCN(CC)C1CCN(C(=O)c2cc(CC(C)C)nn2CC)C1 (stereo unspecified) | -7.74 |
| CCOCC(O)CN1CCN(C(=O)Cc2cccc(C)c2)CC1 (stereo unspecified) | -7.1 |
| CCN1CCCC1CN(Cc1ccoc1)CC1CCN(CCOC)CC1 (stereo unspecified) | -2.64 |
| CCOC(=O)c1cnn(-c2cc(Oc3ccccc3C)ncn2)c1N | 15.8 |
| COCc1nc2cc(NCc3cc[nH]n3)ccc2o1 | 6.7 |
| O=S(=O)(CCNCc1ccc2c(c1)CCO2)N1CCOCC1 | -9.61 |
| CC1=N[C@@]2(CC[C@@H]3CN(Cc4ccccc4F)C[C@@H]32)C(=O)N1C | 3.76 |
| Cc1cc2cccc(NC(=O)N3CCC(N(C)C)C3)c2o1 (stereo unspecified) | 1.97 |
| Cc1cccc(C2(CNC(=O)C(C)S(C)(=O)=O)CCCC2)c1 (stereo unspecified) | -2.76 |
| CN(Cc1ccco1)[C@@H]1CN(Cc2nccs2)C[C@@H]2CCCO[C@@H]21 | 6.07 |
| O=C1CC2(CCN(S(=O)(=O)c3cccs3)C2)CN1c1ccccc1 (stereo unspecified) | 5.08 |
| Cc1cccc(N2CCc3ncc(CNS(C)(=O)=O)n3CC2)n1 | 8.39 |
| Cc1ncsc1CCN1CCC(N(C)Cc2ncc(C(C)C)o2)C1 (stereo unspecified) | -7.49 |
| CCOC(=O)[C@]12CCCN(Cc3nccs3)C[C@H]1CN(S(C)(=O)=O)C2 | -5.79 |
| N#Cc1c(-c2ccccc2)csc1N | 2.42 |
| O=C(N1CCCC(n2cncn2)C1)C1(c2cccc(F)c2)CC1 (stereo unspecified) | -2.91 |

| Compound | cytotoxicity at 10 µM [%] |
| --- | --- |
| O=C1CC(N(C(=O)c2ccc3c(c2)CCC3)C2CC2)C(=O)N1 (stereo unspecified) | -1.99 |
| CN(C)C(=O)CO[C@H]1CN(Cc2nccs2)[C@@H]2COC[C@H]12 | 5.08 |
| CC1Oc2ccc(S(=O)(=O)NCCCn3ccnc3)cc2NC1=O (stereo unspecified) | 7.88 |
| CN(C)c1ccc(CC2COCCN(Cc3nccn3C)C2)nn1 (stereo unspecified) | -10.2 |
| Cn1cc(S(=O)(=O)N2CCCC2Cn2ccnc2)cn1 (stereo unspecified) | 6.58 |
| O=C(c1cccnc1-n1cccn1)N1CCN(CC2CC2)CC1 | -4.71 |
| Cc1nn(-c2ccccc2)c(C)c1-c1ccnc(N2CCCOCC2)n1 | -11.3 |
| CSC(C)(C)CNC(=O)NC1CCN(C)CC1 | 18.9 |
| Cc1cc(C)nc(C2CCCNC2)n1 (stereo unspecified) | 9.85 |
| Cc1nc(C2CCCN2C(=O)c2ccc(=O)n(C)n2)no1 (stereo unspecified) | -2.64 |
| CCCn1cnc2c1CN(C(=O)c1ccc(F)cc1)[C@H](C(=O)OC)C2 | 4.94 |
| Cc1nc(CN2CCN(C(C)c3nc(C(C)C)no3)CC2)oc1C (stereo unspecified) | -9.16 |
| Cc1[nH]ncc1C(=O)N(CC(C)C)CC(O)c1ccc(F)cc1 (stereo unspecified) | -1.61 |
| COc1ccc(C2SCC(=O)Nc3ccsc32)cc1 (stereo unspecified) | 10.5 |
| O=C(c1cccc(CNCC=Cc2ccccc2)c1)N1CCCC1 | 9.46 |
| c1cnc(N2CCO[C@H]3CN(Cc4ccsc4)C[C@H]32)nc1 | -82 |
| CN1CCN(C)c2cc(NC(=O)c3cc[nH]n3)ccc2C1 | -10.9 |
| COCCN(C)C[C@@H]1CN(C(=O)c2cccc(C(F)(F)F)c2)C[C@@H]1CO | -17.5 |
| CCc1n[nH]c(=O)c(C(=O)N2CCSC(C)(C)C2)c1CC | 18.6 |
| CC1CN(C(=O)c2sccc2Br)CCO1 (stereo unspecified) | 5.15 |
| COCCC1CCCCN1Cc1nc(C2CC2)no1 (stereo unspecified) | 8.53 |
| CNC(=O)C1(C)CN(c2nc(C)cc(C)n2)CCO1 (stereo unspecified) | 7.92 |
| CCOCc1ccccc1NC(=O)NCC(C)(O)c1cc(C)oc1C (stereo unspecified) | -1.48 |

| Compound | cytotoxicity at 10 µM [%] |
| --- | --- |
| COCC(=O)N1CCC(C(=O)N(C)CCCc2nccn2C)CC1 | -1.81 |
| Cc1nc(CN2CCCC(N(C)Cc3cscn3)C2)no1 (stereo unspecified) | 16.8 |
| Cc1nc(CN2CCCC3(CCN(c4cnn(C)c4)C3=O)C2)cs1 (stereo unspecified) | 3.16 |
| COc1ccc2c(c1)C(=O)NC1(CC2)CCN(Cc2ccccc2)C1 (stereo unspecified) | 0.585 |
| CC1CCC(NC(=O)NCC(C)(C)CCS(C)(=O)=O)CC1 (stereo unspecified) | 9.61 |
| O=C(Cc1cc(-c2ccc3c(c2)OCO3)on1)NC1CCCC1 | -2.34 |
| Cc1nc(-c2ccccc2)sc1CNC(=O)c1ccc(=O)n(C)c1 | -6.09 |
| CC(C)C(NC(=O)Cn1nc2c(cc1=O)CCCC2)C(=O)O (stereo unspecified) | 7.63 |
| CC(C)NC(=O)N1CCC2(COCc3cnc(-c4ccccc4)nc32)C1 (stereo unspecified) | -0.311 |
| O=C(COCC(F)(F)C(F)F)N1CCC2(CCCN(CC3CC3)C2=O)C1 (stereo unspecified) | 4.46 |
| CCCS(=O)(=O)N1CCC(NCc2c(C)nn(C)c2OC)CC1 | 7.01 |
| CCn1ncc2c1C(COCC1CC1)N(Cc1ccccn1)CC2 (stereo unspecified) | 10.9 |
| CCC(C)CNCC1(S(C)(=O)=O)CCOCC1 (stereo unspecified) | -11.4 |
| COCC(=O)NC1CC2(CCN(Cc3ccco3)CC2)c2ccccc21 (stereo unspecified) | 5.61 |
| CC(C)n1cc(N2CC(C(=O)N3CCC(C(N)=O)CC3)CC2=O)cn1 (stereo unspecified) | -4.51 |
| CC(=O)N1CCc2c(nc(N(C)C)nc2NCCC2CCCCO2)C1 (stereo unspecified) | 5.22 |
| CCS(=O)(=O)N1CCc2onc(CNc3ncccn3)c2C1 | -0.748 |
| COc1ccc(CNC(=O)N2CCCN(CC3CCCCC3)CC2)cn1 | -3.36 |
| O=S(=O)(NC1CCN(CC(F)(F)F)C1)c1cc(F)cc(F)c1 (stereo unspecified) | -5.18 |
| Cc1cnn(C2CCCN(C(=O)c3cn4cccnc4n3)C2)c1 (stereo unspecified) | -11.4 |
| CSCC(=O)N1CCCN(c2ccccc2C)CC1 | 8.14 |
| COCC(=O)N1CCCn2c(CN3CCCC3=O)nnc2C1 | -123 |
| CC(NC(=O)NCCCn1cccn1)c1ccncc1 (stereo unspecified) | 15.3 |

| Compound | cytotoxicity at 10 µM [%] |
| --- | --- |
| COc1c(CNC2CCc3ccccc32)c(C)nn1C (stereo unspecified) | 7.08 |
| Cc1csc(CN2CC[C@H]3C[C@@H](c4noc(C)n4)O[C@@H]3C2)n1 | -1.2 |
| CC1c2ncc(CNC(=O)C3CC3)n2CCN1Cc1cccnc1 (stereo unspecified) | -3.76 |
| c1cnc(NC[C@H]2OC[C@@H]3CCN(Cc4nccs4)C[C@@H]32)nc1 | -3.38 |
| Cc1cnc(CN(C)C2CCN(CC(=O)N(C)c3nccs3)C2)o1 (stereo unspecified) | -4.1 |
| Cc1ccc(CCC(=O)N2CCn3c(nnc3C(C)C)C2)cc1Cl | -5.45 |
| NC(=O)CN1CCC(NC2CSCCc3ccccc32)CC1 (stereo unspecified) | -3.21 |
| N#Cc1ccc(S(=O)(=O)Nc2cnn(C3CCOCC3)c2)cc1 | -11.3 |
| CCCc1cc(C(=O)N2C[C@H]3CCC[C@@]3(CO)C2)[nH]n1 | 10.4 |
| Cc1cccc2nc(C(=O)N3CCC4(CCC(=O)N(C)C4)CC3)c(F)n12 | -0.103 |
| Cn1cc(CN2C[C@@H]3COC[C@]3(C(=O)NCCc3ccccc3)C2)cn1 | 8.86 |
| CCc1nnc(CSc2ccccn2)o1 | -2.98 |
| CCS(=O)(=O)N1CC(c2nc(-c3ccncc3)no2)C1 | -5.86 |
| CN1CCC(N(C)C[C@H]2CC[C@@H](Cc3cccc(CO)c3)O2)CC1 | 0.224 |
| CC1(C)CN(S(=O)(=O)N2CCOCC2)CC1c1ccccc1 (stereo unspecified) | 1.69 |
| O=C(COc1cccnc1)N1CCOC(C(F)(F)F)C1 (stereo unspecified) | -11.5 |
| COCCC(=O)N1CCN(C)c2ncccc2C1 | -8.28 |
| O=C1CCCN1CC1CN(C(=O)CC2CCCC2)Cc2nccn2C1 (stereo unspecified) | 1.47 |
| O=C(Cc1ccccc1)NCCNCc1cccc(O)c1 | -0.206 |
| Cc1cc(=O)n(CC(=O)NC2CCCCC2)c2ccccc12 | 0.126 |
| O=C(NCc1ccccc1CN1CCC(O)CC1)Nc1ccccn1 | 8.52 |
| Cc1cccc(C(C)C)c1NC(=O)NCCN(C(C)C)C(C)C | -8.98 |
| CCn1c(CN2CCN(CCOC)CC2)nc2c(F)cccc21 | -9.86 |

| Compound | cytotoxicity at 10 µM [%] |
| --- | --- |
| COc1cccc(CC(=O)N2CC[C@@H]3[C@H](CC2)N(C)CCS3(=O)=O)c1 | 3.68 |
| Cn1c(CO)cnc1SC(C(=O)NC1CC1)c1ccccc1 (stereo unspecified) | -56 |
| Cc1ccc(CN2CC[C@H]3[C@@H]2CCC(=O)N3CCN2CCCC2)s1 | 3.01 |
| COc1ccc(Br)cc1CC(=O)N1CCCC1 | -2.69 |
| CCN(CC)CCCNCc1cc2cc(C)ccc2[nH]c1=O | -1.55 |
| COCCOc1nc(-c2ccccc2Cl)no1 | 9.4 |
| CC(c1cccnc1)N(C)S(C)(=O)=O (stereo unspecified) | -5.21 |
| Cc1ccc(C(=O)Nc2cc(C(N)=O)ccc2N2CCCCC2)cc1F | 2.13 |
| COc1ccc(C(=O)N2CCOC(Cc3cccc(C(F)(F)F)c3)C2)o1 (stereo unspecified) | -0.869 |
| CC(=O)c1ccc(CNC(=O)c2c(C)cc(C)cc2C)nc1C | 9.31 |
| COC(=O)CCNC(=O)c1nc(NS(=O)(=O)c2ccccc2)sc1C | 8.23 |
| O=C(NCCN1CCC(c2cccs2)CC1)c1ccccc1C(F)(F)F | -20.2 |
| CC(NC(=O)NC1CCN(Cc2ccncc2)CC1)c1ccccc1F (stereo unspecified) | -17.8 |
| Cc1ncsc1CN1C[C@@H]2COC[C@]2(C(=O)NCc2cccnc2)C1 | -106 |
| CCOc1ccc(Br)cc1-c1cc(N)[nH]n1 | -2.97 |
| CCN(CC)CC[C@H]1CN(C(=O)CC(C)(C)C)CC[C@H]1CC(=O)O | -0.668 |
| COCc1cn(C2CCN(Cc3ccc(Cl)s3)CC2)nn1 | 5.43 |
| O=C(Cc1ccccc1)N1CCC(c2nnc(-c3ccccn3)o2)CC1 | 2.83 |
| COc1ccc(C(=O)N2CCOCC2c2[nH]ncc2C)cc1F (stereo unspecified) | 2.21 |
